The target in assay [1] is T1, Serine/threonine-protein kinase Sgk2 (Homo sapiens) (UniProt Q9HBY8).
T1 sequence (whole entry): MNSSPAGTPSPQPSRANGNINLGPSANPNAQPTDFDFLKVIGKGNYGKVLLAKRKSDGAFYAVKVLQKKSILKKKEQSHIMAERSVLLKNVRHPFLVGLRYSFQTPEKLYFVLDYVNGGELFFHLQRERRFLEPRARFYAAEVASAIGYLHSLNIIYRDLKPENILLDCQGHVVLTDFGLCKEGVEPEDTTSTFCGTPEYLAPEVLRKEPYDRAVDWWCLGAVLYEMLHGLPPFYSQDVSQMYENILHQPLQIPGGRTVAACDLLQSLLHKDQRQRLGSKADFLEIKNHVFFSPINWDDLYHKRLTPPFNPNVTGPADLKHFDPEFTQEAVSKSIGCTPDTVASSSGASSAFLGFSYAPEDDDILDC
Briefly: Inhibition of human recombinant SGK2 at 40 nM in presence of ATP by radiometric assay relative to control.

The target in assay [2] is T2, Cytoplasmic tyrosine-protein kinase BMX (Homo sapiens) (UniProt P51813).
T2 sequence (whole entry): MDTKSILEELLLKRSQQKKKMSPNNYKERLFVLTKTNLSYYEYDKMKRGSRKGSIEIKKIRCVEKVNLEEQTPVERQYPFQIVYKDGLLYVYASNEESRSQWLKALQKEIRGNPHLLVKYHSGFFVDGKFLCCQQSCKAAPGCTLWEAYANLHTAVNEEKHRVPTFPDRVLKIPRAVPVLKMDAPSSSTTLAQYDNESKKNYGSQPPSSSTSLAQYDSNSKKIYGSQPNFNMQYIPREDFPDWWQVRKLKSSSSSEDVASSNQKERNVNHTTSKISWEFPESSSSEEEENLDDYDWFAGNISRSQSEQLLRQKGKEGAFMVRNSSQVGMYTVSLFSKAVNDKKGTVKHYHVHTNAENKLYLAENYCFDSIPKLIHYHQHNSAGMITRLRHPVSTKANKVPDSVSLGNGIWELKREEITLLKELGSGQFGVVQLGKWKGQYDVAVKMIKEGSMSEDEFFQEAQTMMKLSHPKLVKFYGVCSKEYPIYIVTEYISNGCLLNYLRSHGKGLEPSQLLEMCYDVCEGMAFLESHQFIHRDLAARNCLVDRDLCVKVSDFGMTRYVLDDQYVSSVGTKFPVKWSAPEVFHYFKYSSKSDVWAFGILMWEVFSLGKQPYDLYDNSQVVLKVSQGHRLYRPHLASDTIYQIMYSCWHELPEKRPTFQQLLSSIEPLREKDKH
Kind of assay: Inhibition of human recombinant BMX at 40 nM related to control ULK1.

The subject of the next assay is U2OS. Kind of assay: cells. The conditions noted are these: Homo sapiens.
The species named for the next assay is Homo sapiens. Kind of assay: Inhibition of human recombinant ABL at 500 nM in presence of ATP by radiometric assay relative to control. In short, it runs like this: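 Panel of 327 recombinant human kinases in radiometric activity assays, each screened in duplicate at a single inhibitor concentration; percent activity remaining relative to vehicle control, percent inhibition taken as 100 minus activity remaining.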

Assay [3] addresses Dual specificity protein kinase CLK1 (Homo sapiens) (UniProt P49759). Briefly: Inhibition of human recombinant CLK1 at 500 nM in presence of ATP by radiometric assay relative to control.
Assay [4] concerns the target Dual specificity protein kinase CLK4 (Homo sapiens) (UniProt Q9HAZ1). Kind of assay: Inhibition of human recombinant CLK4 at 500 nM in presence of ATP by radiometric assay relative to control.
The target in assay [5] is MAP kinase-activated protein kinase 3 (Homo sapiens) (UniProt Q16644). Kind of assay: Inhibition of human recombinant MAPKAPK3 at 500 nM in presence of ATP by radiometric assay relative to control.
Sequence of MAP kinase-activated protein kinase 3 (Homo sapiens) (Q16644 whole entry, looked up): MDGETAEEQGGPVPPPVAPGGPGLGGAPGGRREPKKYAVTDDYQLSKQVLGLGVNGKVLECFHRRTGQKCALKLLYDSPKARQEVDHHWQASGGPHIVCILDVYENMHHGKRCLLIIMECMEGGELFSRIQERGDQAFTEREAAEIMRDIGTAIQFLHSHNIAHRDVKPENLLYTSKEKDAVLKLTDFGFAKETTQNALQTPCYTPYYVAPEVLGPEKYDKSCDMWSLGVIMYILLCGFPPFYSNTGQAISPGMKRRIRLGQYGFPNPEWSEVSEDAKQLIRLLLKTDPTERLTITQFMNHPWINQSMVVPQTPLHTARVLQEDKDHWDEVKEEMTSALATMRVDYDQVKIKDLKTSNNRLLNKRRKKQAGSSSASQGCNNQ
The target in assay [6] is Platelet-derived growth factor receptor beta (Homo sapiens) (UniProt P09619). Briefly: Inhibition of human recombinant PDGFRb at 500 nM in presence of ATP by radiometric assay relative to control.
The target of assay [7] is Rho-associated protein kinase 2 (Homo sapiens) (UniProt O75116). Kind of assay: Inhibition of human recombinant ROCK2 at 500 nM related to control ULK1.
Assay [8] deals with Fibroblast growth factor receptor 1 (Homo sapiens) (UniProt P11362). Briefly: Inhibition of human recombinant FGFR1 at 15 nM in presence of ATP by radiometric assay relative to control.
Sequence of Fibroblast growth factor receptor 1 (Homo sapiens) (P11362 22-822 limits assumed): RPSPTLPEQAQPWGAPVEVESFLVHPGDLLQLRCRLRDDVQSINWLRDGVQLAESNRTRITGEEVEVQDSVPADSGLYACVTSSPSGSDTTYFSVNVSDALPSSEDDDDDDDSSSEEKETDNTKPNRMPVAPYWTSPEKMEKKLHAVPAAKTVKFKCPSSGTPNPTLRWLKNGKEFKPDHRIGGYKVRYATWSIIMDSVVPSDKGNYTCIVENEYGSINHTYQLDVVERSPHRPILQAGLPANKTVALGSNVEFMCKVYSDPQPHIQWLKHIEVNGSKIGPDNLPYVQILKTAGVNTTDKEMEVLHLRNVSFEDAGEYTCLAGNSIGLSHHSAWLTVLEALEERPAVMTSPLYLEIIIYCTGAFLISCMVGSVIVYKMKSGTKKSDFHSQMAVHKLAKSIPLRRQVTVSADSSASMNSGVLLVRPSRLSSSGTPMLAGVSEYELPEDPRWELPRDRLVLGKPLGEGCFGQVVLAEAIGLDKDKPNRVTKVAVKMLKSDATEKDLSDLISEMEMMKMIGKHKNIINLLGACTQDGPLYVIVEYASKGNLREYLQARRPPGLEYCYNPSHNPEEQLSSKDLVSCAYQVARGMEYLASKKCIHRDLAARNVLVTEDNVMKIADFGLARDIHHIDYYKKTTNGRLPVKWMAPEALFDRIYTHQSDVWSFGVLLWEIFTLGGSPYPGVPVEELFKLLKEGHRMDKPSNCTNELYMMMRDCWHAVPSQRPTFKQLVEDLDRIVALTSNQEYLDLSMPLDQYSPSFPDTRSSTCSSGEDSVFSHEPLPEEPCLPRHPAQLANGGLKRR
Assay [9] concerns the target Ribosomal protein S6 kinase alpha-3 (Homo sapiens) (UniProt P51812). Kind of assay: Inhibition of human recombinant RSK2 at 15 nM in presence of ATP by radiometric assay relative to control.
Assay [10] deals with Myosin light chain kinase 2, skeletal/cardiac muscle (Homo sapiens) (UniProt Q9H1R3). Briefly: Inhibition of human recombinant skMLCK at 15 nM in presence of ATP by radiometric assay relative to control.
Sequence of Myosin light chain kinase 2, skeletal/cardiac muscle (Homo sapiens) (Q9H1R3 whole entry): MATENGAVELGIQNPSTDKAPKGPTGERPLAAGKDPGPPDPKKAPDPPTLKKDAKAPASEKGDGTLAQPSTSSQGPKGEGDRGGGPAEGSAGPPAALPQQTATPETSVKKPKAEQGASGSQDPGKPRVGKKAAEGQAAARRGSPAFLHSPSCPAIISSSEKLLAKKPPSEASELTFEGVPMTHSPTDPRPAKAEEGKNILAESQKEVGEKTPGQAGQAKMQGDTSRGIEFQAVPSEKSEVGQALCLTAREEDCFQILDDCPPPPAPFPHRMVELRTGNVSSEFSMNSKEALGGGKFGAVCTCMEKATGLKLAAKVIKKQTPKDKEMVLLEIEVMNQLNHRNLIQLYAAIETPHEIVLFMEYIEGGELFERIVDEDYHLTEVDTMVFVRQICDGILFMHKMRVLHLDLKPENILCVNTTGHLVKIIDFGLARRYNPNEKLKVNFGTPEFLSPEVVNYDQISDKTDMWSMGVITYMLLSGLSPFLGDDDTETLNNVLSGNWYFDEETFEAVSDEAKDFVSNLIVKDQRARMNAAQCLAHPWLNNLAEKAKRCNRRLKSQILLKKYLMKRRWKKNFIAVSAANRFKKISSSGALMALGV
For assay [11], the target named is NT-3 growth factor receptor (Homo sapiens) (UniProt Q16288). Kind of assay: Inhibition of human recombinant TRKC at 15 nM in presence of ATP by radiometric assay relative to control.
Sequence of NT-3 growth factor receptor (Homo sapiens) (Q16288 32-839 limits assumed): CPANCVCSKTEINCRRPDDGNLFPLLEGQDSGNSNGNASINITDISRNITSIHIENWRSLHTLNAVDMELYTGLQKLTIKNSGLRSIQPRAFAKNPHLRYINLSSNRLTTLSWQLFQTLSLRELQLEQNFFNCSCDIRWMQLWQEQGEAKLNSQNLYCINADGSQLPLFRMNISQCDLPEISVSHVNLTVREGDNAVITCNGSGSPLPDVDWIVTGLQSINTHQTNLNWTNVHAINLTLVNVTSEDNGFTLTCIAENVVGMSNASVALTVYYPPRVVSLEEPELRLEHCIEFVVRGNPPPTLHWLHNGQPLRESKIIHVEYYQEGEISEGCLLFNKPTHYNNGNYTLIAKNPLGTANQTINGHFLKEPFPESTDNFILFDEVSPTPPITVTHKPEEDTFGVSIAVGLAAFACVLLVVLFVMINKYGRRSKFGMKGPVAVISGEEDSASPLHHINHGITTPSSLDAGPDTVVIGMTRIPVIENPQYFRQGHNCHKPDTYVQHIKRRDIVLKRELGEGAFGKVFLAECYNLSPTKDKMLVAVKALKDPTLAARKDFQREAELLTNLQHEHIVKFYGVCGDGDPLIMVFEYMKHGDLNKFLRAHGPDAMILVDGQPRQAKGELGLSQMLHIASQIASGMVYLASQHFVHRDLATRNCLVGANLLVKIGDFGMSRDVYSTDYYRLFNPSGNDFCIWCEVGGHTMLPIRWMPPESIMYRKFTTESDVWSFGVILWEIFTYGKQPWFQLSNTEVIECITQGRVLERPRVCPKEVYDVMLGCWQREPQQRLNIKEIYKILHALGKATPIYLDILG
For assay [12], the target named is T3, G protein-coupled receptor kinase 3 (Homo sapiens) (UniProt P35626).
T3 sequence (whole entry): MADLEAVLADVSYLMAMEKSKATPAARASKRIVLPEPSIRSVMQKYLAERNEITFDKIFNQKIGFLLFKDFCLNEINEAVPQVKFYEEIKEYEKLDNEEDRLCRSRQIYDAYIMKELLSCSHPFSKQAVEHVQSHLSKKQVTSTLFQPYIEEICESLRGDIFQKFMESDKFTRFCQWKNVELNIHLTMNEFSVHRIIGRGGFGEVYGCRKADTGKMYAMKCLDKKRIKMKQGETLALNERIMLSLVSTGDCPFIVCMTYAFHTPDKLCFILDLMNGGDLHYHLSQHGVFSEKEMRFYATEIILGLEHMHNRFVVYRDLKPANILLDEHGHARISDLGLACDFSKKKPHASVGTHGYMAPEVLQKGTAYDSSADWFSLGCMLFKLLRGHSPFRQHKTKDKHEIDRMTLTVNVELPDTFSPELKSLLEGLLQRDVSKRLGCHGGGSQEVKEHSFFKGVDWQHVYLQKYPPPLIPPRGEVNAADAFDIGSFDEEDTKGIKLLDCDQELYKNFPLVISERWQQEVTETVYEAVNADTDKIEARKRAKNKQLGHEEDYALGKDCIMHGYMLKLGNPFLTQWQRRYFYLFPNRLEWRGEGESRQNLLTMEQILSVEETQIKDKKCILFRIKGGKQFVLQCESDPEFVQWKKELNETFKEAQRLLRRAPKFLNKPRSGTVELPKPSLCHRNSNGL
Kind of assay: Inhibition of human recombinant BARK2 at 15 nM related to control ULK1.

For assay [13], the target named is Serine/threonine-protein kinase MARK2 (Homo sapiens) (UniProt Q7KZI7). Kind of assay: Inhibition of human recombinant MARK2 at 15 nM related to control ULK1.
Sequence of Serine/threonine-protein kinase MARK2 (Homo sapiens) (Q7KZI7 whole entry): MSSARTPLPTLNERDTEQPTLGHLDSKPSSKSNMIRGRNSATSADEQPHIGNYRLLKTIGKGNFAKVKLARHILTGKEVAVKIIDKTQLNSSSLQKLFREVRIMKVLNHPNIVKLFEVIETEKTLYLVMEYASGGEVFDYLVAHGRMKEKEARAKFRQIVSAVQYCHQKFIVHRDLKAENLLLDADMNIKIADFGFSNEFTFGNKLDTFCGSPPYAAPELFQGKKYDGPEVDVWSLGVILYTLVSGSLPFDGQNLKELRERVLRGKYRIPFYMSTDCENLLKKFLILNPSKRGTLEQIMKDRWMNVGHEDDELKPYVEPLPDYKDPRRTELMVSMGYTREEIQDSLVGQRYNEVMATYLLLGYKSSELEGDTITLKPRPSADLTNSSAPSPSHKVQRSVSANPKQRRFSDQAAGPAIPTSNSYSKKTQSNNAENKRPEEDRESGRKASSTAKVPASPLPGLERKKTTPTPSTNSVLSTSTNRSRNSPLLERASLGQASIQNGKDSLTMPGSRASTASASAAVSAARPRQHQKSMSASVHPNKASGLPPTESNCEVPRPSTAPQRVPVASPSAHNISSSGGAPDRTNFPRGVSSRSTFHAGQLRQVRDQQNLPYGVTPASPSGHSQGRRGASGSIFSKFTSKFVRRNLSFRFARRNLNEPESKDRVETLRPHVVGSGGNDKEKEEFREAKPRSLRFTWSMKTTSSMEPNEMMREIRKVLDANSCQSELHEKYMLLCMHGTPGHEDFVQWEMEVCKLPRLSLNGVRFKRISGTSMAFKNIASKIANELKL
The target in assay [14] is Serine/threonine-protein kinase PAK 5 (Homo sapiens) (UniProt Q9P286). Briefly: Inhibition of human recombinant PAK5 at 15 nM related to control ULK1.
Assay [15] concerns the target Serine/threonine-protein kinase pim-2 (Homo sapiens) (UniProt Q9P1W9). Briefly: Inhibition of human recombinant PIM2 at 15 nM related to control ULK1.

The structures appear in SMILES notation.

Sequence of Dual specificity protein kinase CLK4 (Homo sapiens) (Q9HAZ1 whole entry, looked up): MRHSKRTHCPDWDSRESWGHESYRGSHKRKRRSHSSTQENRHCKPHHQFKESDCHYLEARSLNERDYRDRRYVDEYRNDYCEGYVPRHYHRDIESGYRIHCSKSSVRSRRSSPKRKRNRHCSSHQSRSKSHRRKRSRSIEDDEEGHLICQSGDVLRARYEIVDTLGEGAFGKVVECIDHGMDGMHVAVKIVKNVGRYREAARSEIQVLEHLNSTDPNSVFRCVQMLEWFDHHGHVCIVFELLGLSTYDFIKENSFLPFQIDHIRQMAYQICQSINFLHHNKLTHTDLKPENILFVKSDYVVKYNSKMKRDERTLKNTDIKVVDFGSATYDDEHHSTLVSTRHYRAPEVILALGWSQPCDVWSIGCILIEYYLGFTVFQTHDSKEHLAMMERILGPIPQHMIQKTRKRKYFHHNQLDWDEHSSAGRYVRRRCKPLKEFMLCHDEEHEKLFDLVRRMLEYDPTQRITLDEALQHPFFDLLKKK
Sequence of Dual specificity protein kinase CLK1 (Homo sapiens) (P49759 whole entry, looked up): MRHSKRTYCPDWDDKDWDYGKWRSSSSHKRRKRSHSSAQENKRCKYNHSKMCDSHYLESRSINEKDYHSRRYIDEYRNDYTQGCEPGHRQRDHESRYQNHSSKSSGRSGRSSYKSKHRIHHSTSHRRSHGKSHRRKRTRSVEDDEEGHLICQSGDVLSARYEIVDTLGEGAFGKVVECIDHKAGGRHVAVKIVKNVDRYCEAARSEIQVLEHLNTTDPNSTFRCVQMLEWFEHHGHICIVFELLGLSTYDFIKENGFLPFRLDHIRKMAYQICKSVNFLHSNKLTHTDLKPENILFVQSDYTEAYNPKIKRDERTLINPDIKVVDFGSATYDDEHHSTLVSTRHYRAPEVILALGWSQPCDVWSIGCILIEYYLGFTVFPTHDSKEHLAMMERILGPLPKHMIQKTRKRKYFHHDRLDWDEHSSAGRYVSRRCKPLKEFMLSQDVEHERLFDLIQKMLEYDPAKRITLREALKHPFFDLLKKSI
Sequence of Serine/threonine-protein kinase pim-2 (Homo sapiens) (Q9P1W9 whole entry, looked up): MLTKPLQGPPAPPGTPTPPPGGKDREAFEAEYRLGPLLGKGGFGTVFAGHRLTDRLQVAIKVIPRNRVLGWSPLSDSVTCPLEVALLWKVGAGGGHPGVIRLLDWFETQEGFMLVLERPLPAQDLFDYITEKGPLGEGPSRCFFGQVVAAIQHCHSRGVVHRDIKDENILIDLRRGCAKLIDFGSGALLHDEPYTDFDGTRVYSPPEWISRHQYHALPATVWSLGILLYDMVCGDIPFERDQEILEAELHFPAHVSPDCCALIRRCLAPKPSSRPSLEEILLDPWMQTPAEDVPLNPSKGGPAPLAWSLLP

With `O=C(N[C@@H](C1CC1)C(F)(F)F)c1cc(-c2cnn3cc(-c4ccc(F)cc4)cnc23)cs1`, in assay [1], the inhibition (in general, the percentage by which the read-out fell short of the control) is 12%. For the same compound, the fold change (FC) in assay [2] turned out to be 0.05. Moreover, in the assay on U2OS, the EC50 (usually the midpoint of the concentration-response curve) was determined as 700 nM.

Take `CNC(=O)c1ccccc1Oc1nc(Nc2cc(OC)c(OC)c(OC)c2)ncc1Br`: the inhibition in the assay listed under Homo sapiens turned out to be 14%; in assay [3] it was 5%; in assay [4], 8%; in assay [5], 0%; in assay [6], 0%. Further, the fold change (FC) in [7] came out at 0.

As to `CC(C)[C@H](NC(=O)c1cc(-c2cnn3cc(-c4ccc(OCCN5CCCCC5)cc4)cnc23)cs1)C(F)(F)F`, the inhibition in assay [8] was 0%; in assay [9], 0%; in assay [10] it was 11%; in assay [11] it was 0%. The fold change (FC) in assay [12] is 0; in assay [13] it was 0.53; in [14], 0; in assay [15] it was 0.

The values are drawn from ChEMBL document CHEMBL5653631, “A Potent and Selective ULK1 Inhibitor Suppresses Autophagy and Sensitizes Cancer Cells to Nutrient Stress” (iScience, 2018).
